Tested on: MS2 coat protein
Assay: apparent Kd, MS2 coat protein; higher = weaker binding; RNA-MaP array; FMN 200 µM where present
Outline: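 Designs on Illumina sequencing-chip clusters, transcribed by stalled E. coli RNA polymerase, were exposed to SNAP-549-labelled MS2 coat protein in doubling steps from 0.7 or 1.5 nM up to 3 µM, without and then with constant ligand. The buffer held 100 mM Tris-HCl pH 7.5, 80 mM KCl, 4 mM MgCl2, BSA, DTT, yeast tRNA and Tween-20. Apparent Kd values are medians of filtered per-cluster binding-curve fits to green signal normalised to red-channel RNA signal and control-cluster median Fmax.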

[1] = designed as: ON switch for flavin mononucleotide, no ligand
[2] = ligand present: flavin mononucleotide, designed as: ON switch for flavin mononucleotide
[3] = designed as: OFF switch for flavin mononucleotide, no ligand
[4] = ligand present: flavin mononucleotide, designed as: OFF switch for flavin mononucleotide

Row | Sequence | apparent Kd [1] | apparent Kd [2] | apparent Kd [3] | apparent Kd [4]
1 | GUGCCUUGGAAGAAGGCCGAUAGCAAAGCUAUCGGAGGAUAUUCAUACCGGAAACGGACAUGAGGAUCACCCAUGUGGCACAAA | 15.3 nM | 6.96 nM | – | –
2 | CUCCGGCGUGUAGGAUAUGGAUCCGAUUAGGAUCCAGAAGGACAUGAGGAUCACCCAUGUACAUGUAAACAGUCAUCACCGGAG | – | – | 6.24 nM | 6.99 nM
3 | CACCGGUGUACAGGAUAUGCAUCUACGUGGGCUGCAGAAGGGUACAUGAGGAUCACCCAUGUCAACGAAUCCUCAAAUUAGCGA | – | – | 1030 nM | 1130 nM
4 | GGCUCCGCUCGAGGAUAUAGCUGCAUGUAGUGUCCUGAGGCACAUGAGGAUCACCCAUGUGUAGGCUAGAAGGCGACGGACGUU | – | – | 121 nM | 249 nM
5 | CAAUUCCGAGGAUAUACAUGAGGAUCACCCAUGUCGGGCCUCAGCGUUUAGCGCUUAAGUAGAAGGUGGGUUUC | – | – | 40.7 nM | 54.5 nM
6 | ACAUGAGGAUCACCCAUGUUGAAUUAGGAUAUUUGACUGCACAUGAGGUUCUCCCAUGUUCAACCGGAGAAGGGAUUAAUAAUU | 318 nM | 132 nM | – | –
7 | ACUAGAUGAGGAUAUGCAUAUUUUCGUGUUCUUCUAGAUUAACAUGAGGAUCACCCAUGUAGAAGGCGUCUGGA | – | – | 17.8 nM | 26 nM
8 | AUUAUAUAGCAAGGAUAUAGAAUAUUAUUUUAACAUGAGGAUCACCCAUGUAACCUUAUGUGUAGCUAGAAGGUGCAUUUAUUA | – | – | 73.2 nM | 109 nM
9 | GCUGGUCGAGGAUAUAUAUGACGUGCUUCGGCACGAAGGUCACAUGAGGAUCACCCAUGUAGAAGGCGACCAGC | – | – | 56.4 nM | 390 nM
10 | UCUUUAUAGAUCCAUUUUAACUACAUGAGGAUCACCCAUGUGCAGGAUAUCGAUUGUUUUACUUUCGAGAAGGGCAAAUUCAGC | – | – | 57.6 nM | 131 nM
11 | GUAGAGUCAGGAUAUACGAGAUCGAAAGAUCAGUAAUCCUCACAUGAGGAUCACCCAUGUAGAAGGGACUCUAC | – | – | 23.4 nM | 344 nM
12 | GCAGGCUUCGAGAAGGACAUGAGGAUCACCCAUGUGCGUGUGAAGCAGCCGUGAGGCUGCAUCAUGUAGGAUAUCGGAGUCUGA | – | – | 74.5 nM | 500 nM
13 | CUCAUGUCAGGAUAUCGUGCAGCUACCGAAAGGUAGCUGCACGAGAAGGGACAUGAGGAUCACCCAUGUAUGAA | – | – | 22.2 nM | 18.4 nM
14 | GCAAUGUAAGGAUAUUCGGAGUCCUGCCGGGCAGGUAGGUUGGAGAAGGUACAUGAGGAUCACCCAUGUGAGCC | – | – | 48.6 nM | 170 nM
15 | UUAUUGGUAGUGAGGAUAUCGGUUUGAUAGAUAUUCGAGAAGGCACAUGAGGAUCACCCAUGUAAGAUUGGGAA | – | – | 201 nM | 196 nM
16 | CUAUUUAGUGCCUCAUGUACAUGAGGAUCACCCAUGUUAACUUAGGAUAUAUUUAUAUUGAUAGAGUAGAAGGAAGUACUAUUG | – | – | 70.2 nM | 61 nM
17 | CAGGUAGCUACAGGAUAUACACGUCUGGAUAAACCAGACGAAUACCUUACAUGAGGAUCACCCAUGUAGAAGGGUAGCUGCCUG | – | – | 16.9 nM | 19.8 nM
18 | GUAGCUAUCGGAGGAUAUUCAUACCGGAAACGGACAUGAGGAUCACCCAUGUGGCGAAAGACUUGGGAGAAGGCCGAUAGCUAC | 183 nM | 35.5 nM | – | –
19 | AUCAAGUGAGGAUAUGAUUAUACAACAAACUAACAUCUACAUCAGAAGGCACAUGAGGAUCACCCAUGUUUGUC | – | – | 18.1 nM | 16.6 nM
20 | UGUCGGAGCAGAGGAUAUUACAUGAGGAUCACCCAUGUAUGAACCAAUAGCUGGAAACAGCAAUGUAAGAAGGCUGCUCCGUCA | – | – | 11.9 nM | 167 nM
21 | AAGACAUGAGGAUCACCCAUGUAAAGACCGGUCGAUCAAUGUGAGGAUAUUCCAUAAUUGAUAGGGAAGAAGGCACUGGGUUGA | 177 nM | 130 nM | – | –
22 | UUUGGGUGGCUGGAGGAUAUUCUUGUGGUUACAUGAGGAUCACCCAUGUGUCGCGCGGUACGCGAGGAGAAGGCUGGCGGCCGUU | 327 nM | 56.2 nM | – | –
23 | UGGUACAUGGGAGGAUAUGGGUAGAUAACAUGAGGAUCACCCAUGUUAAGAAAUGCCGAAAGGCACUAGAAGGCCCAUGUACCU | 637 nM | 46.7 nM | – | –
24 | AAAAAGGCAGGAUAUACAUGAGGAUCACCCAUGUAAAGAAAGAAAGAAGAAAGGGAAAGUAGAAGGGCCAAAAA | – | – | 38.2 nM | 46 nM
25 | CUUUCGUGAGGAUAUGUGGCUUCGAUCGUGAGAUCGAGGCUACAGAAGGCACAUGAGGAUCACCCAUGUUCCUC | – | – | 38.8 nM | 487 nM
26 | GGUCCAACAUGAGGAUAUAGCACCUUAUUGGUGCUAGAAGGCGUGUCGAUAGACAUGAGGAUCACCCAUGUAAUAAAUUGGACC | 793 nM | 139 nM | – | –
27 | CGUAUGUCAGGAUAUGCGUAUGCCGCCCAGGACAGGCGGCAGCAGAAGGGACAUGAGGAUCACCCAUGUUCGGG | – | – | 68.3 nM | 59.5 nM
28 | CAAGGCGUUGACCGACUCCAGACAUGAGGAUCACCCAUGUAGAAGGAUAUGUACCGCACCCUUGGACAGAAGGUCUACUGGGUU | – | – | 17 nM | 38.9 nM

From the EternaBench riboswitch data
